Results reported in ChEMBL document CHEMBL4699633, “Total Syntheses of Prenylated Isoflavones from Erythrina sacleuxii and Their Antibacterial Activity: 5-Deoxy-3'-prenylbiochanin A and Erysubin F” (J Nat Prod, 2020).
Converted amounts (≈) assume the structure as drawn.

How the values were obtained:
[1] = tested on: Salmonella enterica subsp. enterica; assay: Antibacterial activity against Salmonella enterica subsp.enterica NCTC 13349 assessed as reduction in microbial growth after 18 hrs by agar dilution method; type: functional
Procedure, shortened: (§1)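 Agar dilution on Mueller Hinton agar; compounds dissolved in DMSO, 2-fold serial dilutions in solvent added to agar (DMSO 1% v/v final). Inocula from overnight cultures, adjusted photometrically. Plates incubated aerobically at 37 °C for 18 h. Vancomycin or ampicillin as positive controls, DMSO-only plates as negative controls.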

Candida albicans = assay: Antifungal activity against Candida albicans ATCC 90028 assessed as reduction in microbial growth after 48 hrs by agar dilution method; type: functional
Procedure, shortened: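 Agar dilution in yeast extract peptone dextrose (YPD) agar; compounds in DMSO, 2-fold serial dilutions added to medium (DMSO 1% v/v final). Inoculum from overnight culture, adjusted photometrically. Plates incubated at 30 °C for 48 h. Amphotericin B as positive control, DMSO-only plates as negative control.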

Escherichia coli = assay: Antibacterial activity against Escherichia coli ATCC 25922 assessed as reduction in microbial growth after 18 hrs by agar dilution method; type: functional; procedure, shortened: as §1
Staphylococcus aureus [2] = assay: Antibacterial activity against methicilin-resistant Staphylococcus aureus ATCC 43300 assessed as reduction in microbial growth after 18 hrs by agar dilution method; type: functional
Procedure, shortened: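 MRSA ATCC 43300 tested by standardized agar dilution. Compounds dissolved in DMSO and 2-fold serially diluted in solvent, then added to Mueller Hinton agar at 1% v/v DMSO final. Inoculum from overnight culture, photometrically adjusted. Plates incubated aerobically at 37 °C for 18 h. Vancomycin served as positive control. DMSO-only (1% v/v) plates served as negative control. Read-out was MIC.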

Listeria monocytogenes = assay: Antibacterial activity against Listeria monocytogenes assessed as reduction in microbial growth measured every 5 mins for 24 hrs; type: functional
Plasmodium falciparum [3] = assay: Antiplasmodial activity against chloroquine-resistant Plasmodium falciparum W2 by [3H]-hypoxanthine incorporation assay; type: functional, organism-based
Plasmodium falciparum [4] = assay: Antiplasmodial activity against chloroquine-sensitive Plasmodium falciparum D6 by [3H]-hypoxanthine incorporation assay; type: functional, organism-based
[5] = tested on: Mycobacterium tuberculosis; assay: Antimycobacterial activity against Mycobacterium tuberculosis; type: functional
Staphylococcus aureus [6] = assay: Antibacterial activity against methicillin-resistant Staphylococcus aureus assessed as reduction in microbial growth after 24 hrs by two-fold serial dilution method; type: functional

Row | Compound | MIC [1] [µM] | MIC (Candida albicans) [µM] | MIC (Escherichia coli) [µM] | MIC (Staphylococcus aureus [2]) [µM] | MIC (Listeria monocytogenes) [µM] | other results
1 | CC(C)=CCc1cc(-c2cc(=O)c3ccc(O)c(CC=C(C)C)c3o2)ccc1O | > 82 | > 82 | > 82 | 20.5 |  | 
2 | CC(C)=CCc1cc(-c2coc3cc(O)cc(O)c3c2=O)ccc1O [CORYLIN] |  |  |  |  | 59.1 | 
3 | CC(C)=CCc1c(O)cc2occ(-c3ccc(O)cc3)c(=O)c2c1O [WIGHTEONE] |  |  |  |  | 29.6 | 
4 | C[C@@H]1[C@H](O)[C@@H](C)/C=C/C=C/C=C/C=C/C=C/C=C/C=C/[C@H](O[C@@H]2O[C@H](C)[C@@H](O)[C@H](N)[C@@H]2O)C[C@@H]2O[C@](O)(C[C@@H](O)C[C@@H](O)[C@H](O)CC[C@@H](O)C[C@@H](O)CC(=O)O[C@H]1C)C[C@H](O)[C@H]2C(=O)O [AMPHOTERICIN B] |  | 0.5 |  |  |  | 
5 | CN[C@H](CC(C)C)C(=O)N[C@H]1C(=O)N[C@@H](CC(N)=O)C(=O)N[C@H]2C(=O)N[C@H]3C(=O)N[C@H](C(=O)N[C@H](C(=O)O)c4cc(O)cc(O)c4-c4cc3ccc4O)[C@H](O)c3ccc(c(Cl)c3)Oc3cc2cc(c3O[C@@H]2O[C@H](CO)[C@@H](O)[C@H](O)[C@H]2O[C@H]2C[C@](C)(N)[C@H](O)[C@H](C)O2)Oc2ccc(cc2Cl)[C@H]1O [VANCOMYCIN] |  |  |  | 0.5 |  | 
6 | COc1ccc(-c2coc3cc(O)ccc3c2=O)cc1CC=C(C)C | > 190 | > 95.1 | > 95.1 | > 155 |  | IC50 (Plasmodium falciparum [3]): 20 µM; IC50 (Plasmodium falciparum [4]): 20 µM
7 | CC1(C)S[C@@H]2[C@H](NC(=O)[C@H](N)c3ccccc3)C(=O)N2[C@H]1C(=O)O [AMPICILLIN] | 11.4 |  | 11.4 |  |  | 
8 | CC(C)=CCc1cc(-c2coc3c(CC=C(C)C)c(O)ccc3c2=O)ccc1O [ERYSUBIN F] | > 82 | > 82 | > 82 | 15.4 |  | MIC [5]: 32 µM (≈ 12.5 µg/mL); MIC (Staphylococcus aureus [6]): 256 µM
9 | CC(C)=CCc1c(O)cc(O)c2c(=O)c(-c3ccc(O)cc3)coc12 |  |  |  |  | > 148 | 
